# What was measured:
# [1] = biological target: T1, Dihydrofolate reductase (Gallus gallus) (UniProt P00378)
# T1 sequence (whole entry): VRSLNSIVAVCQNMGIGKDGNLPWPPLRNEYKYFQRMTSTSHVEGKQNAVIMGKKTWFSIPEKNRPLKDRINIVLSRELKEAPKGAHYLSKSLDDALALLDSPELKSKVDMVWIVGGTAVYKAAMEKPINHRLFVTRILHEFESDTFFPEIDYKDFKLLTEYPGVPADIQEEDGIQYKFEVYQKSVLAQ
# [2] = biological target: T2, Dihydrofolate reductase (Bos taurus) (UniProt P00376)
# T2 sequence (whole entry): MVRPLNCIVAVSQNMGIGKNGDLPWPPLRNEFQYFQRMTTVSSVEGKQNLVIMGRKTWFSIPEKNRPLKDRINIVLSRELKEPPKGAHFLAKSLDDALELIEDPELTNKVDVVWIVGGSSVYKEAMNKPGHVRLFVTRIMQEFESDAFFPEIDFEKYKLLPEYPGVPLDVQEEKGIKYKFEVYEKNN
# [3] = biological target: T2, Dihydrofolate reductase (Bos taurus); assay: Inhibitory activity against bovine liver Dihydrofolate reductase at pH 7.2.
# In short: (§1)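 DHFR from chicken liver and from bovine liver, each assayed at pH 7.2 by the group's earlier-reported inhibition procedure. Potency is expressed as an apparent inhibition constant, reported as log(1/Ki app).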
# [4] = biological target: T1, Dihydrofolate reductase (Gallus gallus); assay: Inhibitory activity against chicken Dihydrofolate reductase at pH 7.2.
# In short: as §1
Log 1/Ki app [1],SMILES,also measured
3.64,COCCOc1c(OC)cc(Cc2cnc(N)nc2N)cc1OC,
4.26,Nc1ncc(Cc2ccc(OC(F)(F)F)cc2)c(N)n1,Log 1/Ki app [2]: 5.42
,Nc1ncc(Cc2cc(O)cc(O)c2)c(N)n1,Log 1/Ki app [3]: 3.39
4.37,Nc1ncc(Cc2ccc([N+](=O)[O-])cc2)c(N)n1,
4.7,Nc1ncc(Cc2cccc(F)c2)c(N)n1,
4.71,Nc1ncc(Cc2ccccc2)c(N)n1,
4.46,COc1ccc(Cc2cnc(N)nc2N)cc1OC,Log 1/Ki app [2]: 5.66
4.79,Nc1ncc(Cc2ccc(F)cc2)c(N)n1,
4.26,CC(=O)Nc1ccc(Cc2cnc(N)nc2N)cc1,
,CCCCCCCOc1ccc(Cc2cnc(N)nc2N)cc1,Log 1/Ki app [3]: 5.45
,COCCOc1cccc(Cc2cnc(N)nc2N)c1,Log 1/Ki app [4]: 4.83; Log 1/Ki app [3]: 5.58
4.79,Nc1ncc(Cc2cccc(I)c2)c(N)n1,Log 1/Ki app [2]: 6.15
5.01,Nc1ncc(Cc2cccc(Cl)c2)c(N)n1,
5.17,CCCCOCc1cccc(Cc2cnc(N)nc2N)c1,
4.99,COc1ccc(Cc2cnc(N)nc2N)cc1C(F)(F)F,
4.72,Cc1cccc(Cc2cnc(N)nc2N)c1,
4.01,CN(C)c1ccc(Cc2cnc(N)nc2N)cc1,

# Source: ChEMBL document CHEMBL1122156, “A comparison of the inhibitory action of 5-(substituted-benzyl)-2,4-diaminopyrimidines on dihydrofolate reductase from chicken liver with that from bovine liver” (J Med Chem, 1982)
